Experimental data as given in ChEMBL document CHEMBL3286377, “Microwave-assisted synthesis of C-8 aryl and heteroaryl inosines and determination of their inhibitory activities against Plasmodium falciparum purine nucleoside phosphorylase” (Eur J Med Chem, 2014).
Active and inactive are the calls of the source. No cut-off for these calls is given here.

Columns and labels:
[1] = test system: CCRF-CEM; assay: Cytotoxicity against human CEM cells up to 100 uM; format: cell-based
[2] = test system: Respiratory syncytial virus; assay: Antiviral activity against Respiratory syncytial virus Long assessed as inhibition of virus-induced cytopathicity at 100 uM by cell-based assay; format: functional, organism-based
Summary of the method: (§1)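 Confluent HEL, Vero, HeLa or MDCK monolayers were infected with 100 CCID50 of virus in the presence of varying compound concentrations. Activity is expressed as EC50, the concentration that halves virus-induced cytopathicity.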

[3] = test system: Human respirovirus 3; assay: Antiviral activity against Parainfluenza virus 3 assessed as inhibition of virus-induced cytopathicity at 100 uM by cell-based assay; format: functional, organism-based; summary of the method: as §1
[4] = Hydrolytic stability of the compound in phosphate buffer at 50 uM at pH 7.4 up to 24 hrs by HPLC analysis; format: physicochemical; details: pH 7.4, 24 h
Summary of the method: (§2)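 A 5 mM DMSO stock was diluted to 50 µM final in phosphate (pH 7.4), citrate (pH 5.0) or trifluoroacetate (pH 1.2) buffer and incubated at 37 °C. Aliquots taken at 0, 0.5, 1, 4 and 24 h were analysed by reverse-phase HPLC. The mobile phase ran from 10 to 100% acetonitrile against water with 0.05% TFA over 20 min, at 1.0 mL/min.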

[5] = test system: Plasmodium falciparum; assay: Inhibition of Plasmodium falciparum PNP expressed in Escherichia coli BL21(DE3) using inosine as substrate at 200 uM by spectrophotometric analysis
[6] = test system: Human alphaherpesvirus 1; assay: Antiviral activity against Herpes simplex virus type 1 KOS assessed as inhibition of virus-induced cytopathicity at 100 uM by cell-based assay; format: functional, organism-based; summary of the method: as §1
[7] = Half life of the compound in trifluoroacetate buffer at 50 uM at pH 1.2 by HPLC analysis; format: physicochemical; summary of the method: as §2
[8] = test system: Influenza A virus; assay: Antiviral activity against Influenza A virus H1N1 assessed as inhibition of virus-induced cytopathicity at 100 uM by cell-based assay; format: functional, organism-based
Summary of the method: (§3)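 Inhibition of virus-induced cytopathicity in confluent cell monolayers (HEL, Vero, HeLa or MDCK cells), tested at varying compound concentrations with 100 µM the level assessed. Cytopathicity was scored once it was complete in untreated virus-infected controls. Activity is expressed as EC50, the concentration reducing virus-induced cytopathicity by 50%.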

[9] = test system: Vesicular stomatitis virus; assay: Antiviral activity against Vesicular stomatitis virus assessed as inhibition of virus-induced cytopathicity at 100 uM by cell-based assay; format: functional, organism-based
Summary of the method: (§4)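 Confluent HEL, Vero, HeLa or MDCK monolayers were infected with 100 CCID50 of virus in the presence of varying compound concentrations, with 100 µM the level assessed. Cytopathic effect was recorded once it was complete in untreated infected controls. EC50 is the concentration reducing virus-induced cytopathicity by 50%.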

[10] = test system: Sindbis virus; assay: Antiviral activity against Sindbis virus assessed as inhibition of virus-induced cytopathicity at 100 uM by cell-based assay; format: functional, organism-based; summary of the method: as §1
[11] = test system: HEL; assay: Cytotoxicity against HEL up to 100 uM; format: cell-based; details: human
[12] = test system: Human alphaherpesvirus 1; assay: Antiviral activity against thymidine kinase-deficient ACV-resistant Herpes simplex virus type 1 KOS assessed as inhibition of virus-induced cytopathicity at 100 uM by cell-based assay; format: functional, organism-based; summary of the method: as §4
[13] = test system: Human alphaherpesvirus 2; assay: Antiviral activity against Herpes simplex virus type 2 Lyons assessed as inhibition of virus-induced cytopathicity at 100 uM by cell-based assay; format: functional, organism-based; summary of the method: as §1
[14] = test system: Mammalian orthoreovirus 1; assay: Antiviral activity against Reovirus 1 assessed as inhibition of virus-induced cytopathicity at 100 uM by cell-based assay; format: functional; summary of the method: as §1
[15] = test system: Vero; assay: Cytotoxicity against African green monkey Vero cells up to 100 uM; format: cell-based; details: chlorocebus sabaeus
[16] = test system: Punta Toro virus; assay: Antiviral activity against Punta Toro virus assessed as inhibition of virus-induced cytopathicity at 100 uM by cell-based assay; format: functional, organism-based; summary of the method: as §1
[17] = test system: Coxsackievirus B4; assay: Antiviral activity against Coxsackievirus B4 assessed as inhibition of virus-induced cytopathicity at 100 uM by cell-based assay; format: functional, organism-based; summary of the method: as §1
[18] = test system: Influenza B virus; assay: Antiviral activity against Influenza B virus assessed as inhibition of virus-induced cytopathicity at 100 uM by cell-based assay; format: functional, organism-based; summary of the method: as §3
[19] = Hydrolytic stability of the compound in citrate buffer at 50 uM at pH 5 up to 24 hrs by HPLC analysis; format: physicochemical; details: pH 5, 24 h; summary of the method: as §2
[20] = test system: Human alphaherpesvirus 2; assay: Antiviral activity against Herpes simplex virus type 2 G assessed as inhibition of virus-induced cytopathicity at 100 uM by cell-based assay; format: functional, organism-based; details: strain G; summary of the method: as §1
[21] = test system: Vaccinia virus; assay: Antiviral activity against Vaccinia virus Lederle assessed as inhibition of virus-induced cytopathicity at 100 uM by cell-based assay; format: functional, organism-based; details: Orthopoxvirus vaccinia; summary of the method: as §4
[22] = test system: HeLa; assay: Cytotoxicity against human HeLa cells up to 100 uM; format: cell-based
[23] = test system: MDCK; assay: Cytotoxicity against MDCK cells up to 100 uM; format: cell-based, Canis lupus familiaris; details: dog
[24] = test system: Influenza A virus H3N2; assay: Antiviral activity against Influenza A virus H3N2 assessed as inhibition of virus-induced cytopathicity at 100 uM by cell-based assay; format: functional, organism-based; summary of the method: as §3
[25] = Inhibition of Plasmodium falciparum PNP expressed in Escherichia coli BL21(DE3) using inosine as substrate by spectrophotometric analysis; details: read-out: Ki
Summary of the method: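 Recombinant PfPNP (His-vector, E. coli BL21(DE3), 1 mM IPTG, 37 °C, 4 h) was assayed at 25 nM. The mix held 50 mM KH2PO4 pH 7.5, 60 mU xanthine oxidase and 25 µM inosine, at 25 °C. Uric acid formation was followed at 293 nm. Rates were measured at five or more inhibitor concentrations.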

[26] = test system: Plasmodium falciparum; assay: Antiplasmodial activity against chloroquine-sensitive Plasmodium falciparum 3D7 assessed as growth inhibition at 25 uM; format: functional, organism-based
Summary of the method: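 Intraerythrocytic-stage growth assay against the chloroquine-sensitive P. falciparum 3D7 strain. Compounds were tested at a single level of 25 µM, with chloroquine run in the same assay as reference.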

[27] = test system: Escherichia coli; assay: Inhibition of Escherichia coli PNP-mediated inosine hydrolysis assessed as residual activity at 250 uM after 1 hr by RP-HPLC analysis relative to control
Summary of the method: (§5)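 Enzyme levels were 20 nM for E. coli and M. hyorhinis PNP and 6 nM for human PNP, in buffer of 50 mM MOPS, 0.2 mM EDTA and 200 mM potassium phosphate, pH 6.5, at 37 °C. Compound (250 µM) and inosine (100 µM) were incubated 60 min. Conversion to hypoxanthine was measured by RP-18 HPLC using an NaH2PO4/heptanesulfonate (pH 3.2) to acetonitrile gradient.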

[28] = test system: Mesomycoplasma hyorhinis; assay: Inhibition of Mycoplasma hyorhinis PNP-mediated inosine hydrolysis assessed as residual activity at 250 uM after 1 hr by RP-HPLC analysis relative to control; summary of the method: as §5
[29] = biological target: T1, Purine nucleoside phosphorylase (Homo sapiens) (UniProt P00491); assay: Inhibition of human PNP-mediated inosine hydrolysis assessed as residual activity at 250 uM after 1 hr by RP-HPLC analysis relative to control; summary of the method: as §5
T1 sequence (whole entry): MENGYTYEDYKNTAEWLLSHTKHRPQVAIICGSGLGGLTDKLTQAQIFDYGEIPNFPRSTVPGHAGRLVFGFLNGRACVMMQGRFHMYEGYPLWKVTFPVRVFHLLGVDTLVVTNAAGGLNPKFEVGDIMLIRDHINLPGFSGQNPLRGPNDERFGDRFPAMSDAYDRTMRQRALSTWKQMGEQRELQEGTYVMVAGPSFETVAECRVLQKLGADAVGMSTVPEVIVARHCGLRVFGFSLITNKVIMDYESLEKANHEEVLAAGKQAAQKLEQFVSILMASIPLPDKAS

Row | SMILES | Activity [1] | Activity [2] | Activity [3] | Stability [4] | Activity [6] | half-life at 50 µM [7] | Activity [8] | Activity [9] | Activity [10] | Activity [11] | Activity [12] | Activity [13] | Activity [14] | Activity [15] | Activity [16] | Activity [17] | Activity [18] | Stability [19] | Activity [20] | Activity [21] | further results
1 | O=c1[nH]cnc2c1nc(-c1cccnc1)n2[C@@H]1O[C@H](CO)[C@@H](O)[C@H]1O | Non-toxic | inactive | inactive | Stable | inactive | 15 h | inactive | inactive | inactive | Non-toxic | inactive | inactive | inactive | Non-toxic | inactive | inactive | inactive | Stable | inactive | inactive | inhibition [5]: inactive; Activity [22]: Non-toxic; Activity [23]: Non-toxic; Activity [24]: inactive
2 | O=c1[nH]cnc2c1nc(-c1ccc(C(F)(F)F)cc1)n2[C@@H]1O[C@H](CO)[C@@H](O)[C@H]1O | Non-toxic | inactive | inactive | Stable | inactive | 5 h | inactive | inactive | inactive | Non-toxic | inactive | inactive | inactive | Non-toxic | inactive | inactive | inactive | Stable | inactive | inactive | Ki [25]: 3.69 µM; growth inhibition (GI) [26]: inactive; Activity [27]: 96%; Activity [28]: 96%; Activity [29]: 96%; Activity [22]: Non-toxic; Activity [23]: Non-toxic; Activity [24]: inactive
3 | COc1ccc(-c2nc3c(=O)[nH]cnc3n2[C@@H]2O[C@H](CO)[C@@H](O)[C@H]2O)cc1 | Non-toxic | inactive | inactive | Stable | inactive | 5 h | inactive | inactive | inactive | Non-toxic | inactive | inactive | inactive | Non-toxic | inactive | inactive | inactive | Stable | inactive | inactive | inhibition [5]: inactive; Activity [22]: Non-toxic; Activity [23]: Non-toxic; Activity [24]: inactive
